ChEMBL document CHEMBL1122589 (J Med Chem, 1984)
Activity calls are given as the source filed them. The rule behind the calls is not given here.

What was measured:
Nucleic Acid = assay: Binding constant for DNA by ethidium bromide displacement; type: nucleic-acid assay
L1210 [1] = assay: In vitro concentration required to inhibit the growth of L1210 cells in culture by 50% following a 48 hr exposure.; type: functional; conditions: Mus musculus, L1210, 48 h; read-out: ID50 (the source's name)
Mus musculus [2] = species on record: Mus musculus; assay: Percentage increase in life span of drug-treated tumor bearing controls was determined; type: functional
In short: (§1)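 Survival of drug-treated mice bearing ip-inoculated leukemia was compared with untreated tumor-bearing controls. The result is expressed as percentage increase in life span (ILS), and a value above 20% was taken as statistically significant.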

P388 = assay: Dose of drug given intraperitoneally on days 1, 5, and 9 that provides the highest ILS value in mice bearing 10E6 ip inoculated P388 leukemia cells in vivo
Mus musculus [3] = species on record: Mus musculus; assay: Percentage increase in life span of drug-treated tumor bearing controls was determined no. in parentheses =no. of animals out of a 6 group that survived indefinitely; type: functional; in short: as §1
Mus musculus [4] = species on record: Mus musculus; assay: Percentage increase in life span of drug-treated tumor bearing controls was determined no. in parentheses are the animals (out of a group of 6) that survived indefinitely; type: functional; in short: as §1
Mus musculus [5] = assay: Dose of drug given intraperitoneally on days 1, 5, and 9 that provides the highest ILS value in mice bearing 10E6 ip inoculated P388 leukemia cells in vivo
L1210 [6] = assay: Dose of drug given intraperitoneally on a qd 1-5 schedule that provides the highest ILS value in mice bearing 10E6 ip inoculated L1210 leukemia cells; type: functional, Mus musculus
In short: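 Mice inoculated ip with 10⁶ L1210 leukemia cells; drug given ip daily on days 1-5 (qd 1-5). Optimal dose, in mg/kg/day, is the dose giving the highest increase in life span (ILS).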

[7] = Dissociation constant in aqueous DMF.; type: physicochemical
In short: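 pKa obtained by UV spectroscopy in 20% aqueous DMF.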

L1210 [8] = assay: Potency against L1210 leukemia cells in culture in vitro according to the NCI protocols Nanomolar concentration required to inhibit the growth of L1210 cells in culture by 50% following a 48 hr exposure; type: functional; conditions: Mus musculus, L1210, 48 h; read-out: ID50 (the source's name)
In short: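 L1210 leukaemia cells were grown in culture and exposed to drug for 48 h. The value is the drug concentration giving 50% growth inhibition, expressed in nanomolar.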

Mus musculus [9] = species on record: Mus musculus; assay: Percentage increase in life span of drug-treated tumor bearing controls was determined; IN- Inactive at the highest dose tested; type: functional, organism-based

CS(=O)(=O)Nc1ccc(Nc2c3ccccc3nc3ccccc23)c(NCCO)c1
Log K (Nucleic Acid): 6.49
IC50 (L1210 [1]): 86 nM
ILS (Mus musculus [2]): 89%
OD (P388): 45 mg/kg

CCNc1cc(NS(C)(=O)=O)ccc1Nc1c2ccccc2nc2ccccc12
Log K (Nucleic Acid): 6.54
IC50 (L1210 [1]): 229 nM
ILS (Mus musculus [2]): 69%
OD (P388): 45 mg/kg

CCCCCCCS(=O)(=O)Nc1ccc(Nc2c3ccccc3nc3ccccc23)c(NC)c1
Log K (Nucleic Acid): 6.44
IC50 (L1210 [1]): 397 nM
ILS (Mus musculus [2]): 47%
OD (P388): 45 mg/kg

CN(CCO)c1cc(NS(C)(=O)=O)ccc1Nc1c2ccccc2nc2ccccc12
Log K (Nucleic Acid): 5.52
IC50 (L1210 [1]): 1400 nM
ILS (Mus musculus [3]): 100%
OD (P388): 100 mg/kg

CNc1cc(NS(C)(=O)=O)ccc1Nc1c2ccccc2nc2ccccc12
Log K (Nucleic Acid): 6.42
IC50 (L1210 [1]): 71 nM
ILS (Mus musculus [4]): 152%
OD (Mus musculus [5]): 13.3 mg/kg

CS(=O)(=O)Nc1ccc(Nc2c3ccccc3nc3ccccc23)c(N2CCOCC2)c1
Log K (Nucleic Acid): 5.26
IC50 (L1210 [1]): > 1600 nM
OD (P388): 100 mg/kg

CS(=O)(=O)Nc1ccc(Nc2c3ccccc3nc3ccccc23)c(N)c1
Log K (Nucleic Acid): 6.28
IC50 (L1210 [1]): 1200 nM
ILS (Mus musculus [2]): 106%
OD (L1210 [6]): 45 mg/kg

CCCS(=O)(=O)Nc1ccc(Nc2c3ccccc3nc3ccccc23)c(NC)c1
Log K (Nucleic Acid): 6.61
IC50 (L1210 [1]): 86 nM
ILS (Mus musculus [2]): 73%
OD (P388): 20 mg/kg

CC(C)Oc1cc(NS(C)(=O)=O)ccc1N=c1c2ccccc2[nH]c2ccccc12
pKa [7]: 7.51
Log K (Nucleic Acid): 5.17
IC50 (L1210 [1]): > 1700 nM
OD (L1210 [6]): >500 mg/kg

CS(=O)(=O)Nc1ccc(Nc2c3ccccc3nc3ccccc23)c(F)c1
pKa [7]: 6.62
Log K (Nucleic Acid): 5.65
IC50 (L1210 [1]): 800 nM
OD (L1210 [6]): >500 mg/kg

CCOc1cc(NS(C)(=O)=O)ccc1Nc1c2ccccc2nc2ccccc12
pKa [7]: 7.55
Log K (Nucleic Acid): 5.68
IC50 (L1210 [1]): 600 nM
ILS (Mus musculus [2]): 29%
OD (L1210 [6]): 250 mg/kg

CCS(=O)(=O)Nc1ccc(Nc2c3ccccc3nc3ccccc23)c(NC)c1
Log K (Nucleic Acid): 6.62
IC50 (L1210 [1]): 43 nM
ILS (Mus musculus [2]): 99%
OD (P388): 13.3 mg/kg

CCCCCCNc1cc(NS(C)(=O)=O)ccc1Nc1c2ccccc2nc2ccccc12
Log K (Nucleic Acid): 6.36
IC50 (L1210 [1]): 136 nM
OD (P388): 60 mg/kg

CS(=O)(=O)Nc1ccc(Nc2c3ccccc3nc3ccccc23)cc1
IC50 (L1210 [1]): 35 nM
ILS (Mus musculus [2]): 107%
OD (L1210 [6]): 45 mg/kg

CN(C)c1cc(NS(C)(=O)=O)ccc1Nc1c2ccccc2nc2ccccc12
ILS (Mus musculus [3]): 210%
OD (P388): 166 mg/kg

CCCCNc1cc(NS(C)(=O)=O)ccc1Nc1c2ccccc2nc2ccccc12
Log K (Nucleic Acid): 6.36
IC50 (L1210 [1]): 185 nM
OD (P388): 45 mg/kg

CCCCS(=O)(=O)Nc1ccc(Nc2c3ccccc3nc3ccccc23)c(NC)c1
Log K (Nucleic Acid): 6.66
IC50 (L1210 [1]): 102 nM
ILS (Mus musculus [2]): 67%
OD (P388): 45 mg/kg

CC(=O)NNc1cc(NS(C)(=O)=O)ccc1Nc1c2ccccc2nc2ccccc12
Log K (Nucleic Acid): 5.89
IC50 (L1210 [1]): > 1500 nM

CS(=O)(=O)Nc1ccc(Nc2c3ccccc3nc3ccccc23)c(N2CCCCC2)c1
Log K (Nucleic Acid): 5.69
IC50 (L1210 [1]): > 1600 nM
OD (P388): 100 mg/kg

CS(=O)(=O)Nc1ccc(Nc2c3ccccc3nc3ccccc23)c(NCC(O)CO)c1 (stereo unspecified)
Log K (Nucleic Acid): 6.71
IC50 (L1210 [1]): 219 nM
ILS (Mus musculus [2]): 84%
OD (P388): 45 mg/kg

Cc1cc(NS(C)(=O)=O)ccc1Nc1c2ccccc2nc2ccccc12
Log K (Nucleic Acid): 5.74
IC50 (L1210 [1]): 120 nM
ILS (Mus musculus [2]): 106%
OD (L1210 [6]): 97 mg/kg

CS(=O)(=O)Nc1ccc(Nc2c3ccccc3nc3ccccc23)c(NC2CCCCC2)c1
Log K (Nucleic Acid): 6.3
IC50 (L1210 [1]): 470 nM
OD (P388): 45 mg/kg

CCN(CC)c1cc(NS(C)(=O)=O)ccc1Nc1c2ccccc2nc2ccccc12
Log K (Nucleic Acid): 5.35
IC50 (L1210 [1]): 4600 nM
OD (P388): 100 mg/kg

CS(=O)(=O)Nc1ccc(Nc2c3ccccc3nc3ccccc23)c(O)c1
pKa [7]: 7.56
Log K (Nucleic Acid): 5.53
IC50 (L1210 [1]): 4000 nM
ILS (Mus musculus [2]): 88%
OD (L1210 [6]): 25 mg/kg

CCCNc1cc(NS(C)(=O)=O)ccc1Nc1c2ccccc2nc2ccccc12
Log K (Nucleic Acid): 6.57
IC50 (L1210 [1]): 286 nM
OD (P388): 66 mg/kg

CS(=O)(=O)Nc1ccc(Nc2c3ccccc3nc3ccccc23)c(OCCO)c1
pKa [7]: 7.53
Log K (Nucleic Acid): 5.91
IC50 (L1210 [1]): > 1700 nM
ILS (Mus musculus [2]): 67%
OD (L1210 [6]): 62.5 mg/kg

CS(=O)(=O)Nc1ccc(Nc2c3ccccc3nc3ccccc23)c(Cl)c1
Log K (Nucleic Acid): 5.45
IC50 (L1210 [1]): 1300 nM
OD (L1210 [6]): >500 mg/kg

CCCCCNc1cc(NS(C)(=O)=O)ccc1Nc1c2ccccc2nc2ccccc12
Log K (Nucleic Acid): 6.42
IC50 (L1210 [8]): 117 nM
OD (P388): 30 mg/kg

CCCCCCCCS(=O)(=O)Nc1ccc(Nc2c3ccccc3nc3ccccc23)c(NC)c1
Log K (Nucleic Acid): 6.51
IC50 (L1210 [1]): 217 nM
ILS (Mus musculus [2]): 42%
OD (P388): 30 mg/kg

CCCCCCCNc1cc(NS(C)(=O)=O)ccc1Nc1c2ccccc2nc2ccccc12
Log K (Nucleic Acid): 6.54
IC50 (L1210 [1]): 181 nM
OD (P388): 45 mg/kg

COc1cc(NS(C)(=O)=O)ccc1Nc1c2ccccc2nc2ccccc12 [AMSACRINE]
Log K (Nucleic Acid): 5.57
ILS (Mus musculus [2]): 114%
OD (L1210 [6]): 6.7 mg/kg

CS(=O)(=O)Nc1ccc(Nc2c3ccccc3nc3ccccc23)c([N+](=O)[O-])c1
Log K (Nucleic Acid): 5.61
IC50 (L1210 [1]): 9000 nM
ILS (Mus musculus [9]): inactive
OD (L1210 [6]): >500 mg/kg

CCCCCCS(=O)(=O)Nc1ccc(Nc2c3ccccc3nc3ccccc23)c(NC)c1
Log K (Nucleic Acid): 6.41
IC50 (L1210 [1]): 443 nM
ILS (Mus musculus [2]): 36%
OD (P388): 100 mg/kg

CCCCCS(=O)(=O)Nc1ccc(Nc2c3ccccc3nc3ccccc23)c(NC)c1
Log K (Nucleic Acid): 6.58
IC50 (L1210 [1]): 144 nM
ILS (Mus musculus [2]): 61%
OD (P388): 20 mg/kg

CS(=O)(=O)Nc1ccc(Nc2c3ccccc3nc3ccccc23)c(N2CCCC2)c1
Log K (Nucleic Acid): 5.49
IC50 (L1210 [1]): 1300 nM
OD (P388): 45 mg/kg
